# Source: PubChem BioAssay (several laboratories)
# Sampled rows, rich in hits. Any-hit rate of the full collection: about 5.7%.
# SKKanGAS inh: SKKanGAS growth inhibition. inhibition, % at 7.5 µM. AID 1662. hit rate 1.3% among 300,000. S. pyogenes SKKanGAS, kanamycin growth, BacTiter-Glo, 6 h;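 active = mean replicate score, as percent of positive control median, at least 50; inconclusive = mean below 50 but one replicate at or above 50; inactive = mean and every replicate below 50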;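 note: strain carries kanamycin resistance gene driven by streptokinase promoter and grows in 40 µg/ml kanamycin; loss of luminescence reflects streptokinase promoter inhibition or plain growth inhibition; 0% = median of DMSO wells and 100% = positive control at its reference dose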
# Mdm2-MdmX inh: disrupts the human Mdm2-MdmX interaction. SaOS-2 split-luciferase Mdm2/MdmX complementation, luminescence. inhibition, % at 8 µM. hit rate 3% among 330,000. AID 485346;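 active = inhibition of at least 50% at 8 µM in the primary screen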
# Target sequence (O15151 whole entry, looked up): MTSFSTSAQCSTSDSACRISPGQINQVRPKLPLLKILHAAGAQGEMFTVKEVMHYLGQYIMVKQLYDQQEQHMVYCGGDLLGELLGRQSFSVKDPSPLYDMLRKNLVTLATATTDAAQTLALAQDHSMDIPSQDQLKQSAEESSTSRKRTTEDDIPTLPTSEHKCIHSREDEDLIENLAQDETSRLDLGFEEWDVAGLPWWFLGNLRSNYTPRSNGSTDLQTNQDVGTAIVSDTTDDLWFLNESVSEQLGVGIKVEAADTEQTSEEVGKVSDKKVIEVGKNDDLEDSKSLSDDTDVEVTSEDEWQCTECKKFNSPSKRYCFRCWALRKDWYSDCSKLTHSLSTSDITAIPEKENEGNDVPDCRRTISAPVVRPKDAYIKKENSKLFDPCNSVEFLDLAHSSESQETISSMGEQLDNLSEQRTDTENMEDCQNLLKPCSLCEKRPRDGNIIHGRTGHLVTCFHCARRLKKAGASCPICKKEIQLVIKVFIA
# Target sequence (Q00987 whole entry, looked up): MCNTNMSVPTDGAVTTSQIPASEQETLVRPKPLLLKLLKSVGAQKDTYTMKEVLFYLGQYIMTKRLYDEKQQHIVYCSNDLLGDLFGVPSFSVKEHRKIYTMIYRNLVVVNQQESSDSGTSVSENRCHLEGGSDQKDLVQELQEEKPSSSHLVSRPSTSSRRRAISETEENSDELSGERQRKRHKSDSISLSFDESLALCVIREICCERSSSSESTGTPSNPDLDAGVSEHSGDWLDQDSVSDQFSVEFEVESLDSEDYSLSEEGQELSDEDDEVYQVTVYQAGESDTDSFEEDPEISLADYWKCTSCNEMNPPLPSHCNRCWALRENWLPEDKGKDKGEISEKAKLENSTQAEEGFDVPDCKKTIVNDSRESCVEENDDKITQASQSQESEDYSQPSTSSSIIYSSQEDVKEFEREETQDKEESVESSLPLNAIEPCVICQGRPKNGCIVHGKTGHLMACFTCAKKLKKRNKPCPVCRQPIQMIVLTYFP
# T cruzi inh: T. cruzi replication inhibition | T. cruzi beta-gal in NIH3T3, luminescence, 90 h | inhibition, % (test concentration not listed) | hit rate 1.4% among 300,000;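 active = mean inhibition across valid replicates above about 55%, limit read from the data; inconclusive = mean below that limit but half or more replicates reach it; inactive = mean below it, under half of replicates reach it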;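 note: signal also drops with host cell toxicity which is not excluded here; 0% = plate median of DMSO wells and 100% = zero luminescence signal; higher percent means less beta-gal luminescence so fewer parasites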
#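 Assay system: NIH/3T3 host cells with β-galactosidase reporter T. cruzi; input: 5,000 host fibroblasts per well; compound: single 50 nL compound addition per well in DMSO; timing: ≥90 h infection period, 3 h prior cell attachment; measured by: GalScreen β-gal luminescence, detergent lysis, 60 min; evaluation: percent inhibition of parasite-derived β-gal signal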
# Calb FLC: C. albicans growth modulation with fluconazole. C. albicans CaCi-2 (fluconazole-resistant clinical isolate) + fluconazole, Alamar Blue growth, 48 h. growth inhibition, % (test concentration not listed). hit rate 0.57% among 300,000;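 active = growth inhibition above about 58% in most replicates, limit read from the data, passing the limit was not always enough; inconclusive = exactly half the replicates above a set limit; inactive = most replicates below a set limit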;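 note: all wells also contain fluconazole at 8 µg/ml as a sub-toxic cotreatment; 0% = median of DMSO wells and 100% = median of geldanamycin control wells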
# Beta cell apopt: blocks beta cell apoptosis; INS-1E cytokine-induced death, ATP luminescence, 48 h; percent of positive-control rescue, neutral wells zero; protection from apoptosis, % (test concentration not listed); hit rate 0.8% among 300,000; AID 435005;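 active = Every replicate reaches about 75%, or at least half do and their mean reaches it too, limit read from the data; inconclusive = At least half of replicates reach the limit but their mean does not; inactive = Under half of replicates reach the limit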;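 note: 0% = cytokine-treated negative control wells and 100% = positive control rescue; higher means more ATP so stronger rescue from cytokine killing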
# CSC inhib: blocks cancer stem cells; hit rate 1.1% among 300,000; cancer stem cell-like cells viability, luminescence; inhibition, % at 7.5 µM; in the data active = inhibition above about 75%; inconclusive = no clear call, values can overlap the other calls; tested in HMLE shEcad cells
# Mdm2-MdmX conf: confirmation of human Mdm2/MdmX interaction inhibitors; inhibition, % at 8 µM; shares compounds with Mdm2-MdmX inh; Mdm2-MdmX binding, luminescent assay; hit rate 55% among 10,000; in the data active = inhibition above about 40%
# FLuc counter: counter-screen for Mdm2/MdmX inhibitors: full-length luciferase; shares compounds with Mdm2-MdmX inh; SaOS-2 full-length luciferase counterscreen, luminescence; inhibition, % at 8 µM; hit rate 77% among 6,200; AID 504607;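 active = mean inhibition at 8 µM reaching about 37%, which flags the compound as non-specific, limit read from the data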;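 note: p53-null SaOS-2 cells with luciferase driven by a doxycycline-inducible promoter; compound on cells about two nights before reading with doxycycline added after day one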
# * hit, by the source's call; ? = inconclusive; . = no result shown.
SMILES,SKKanGAS inh,Mdm2-MdmX inh,T cruzi inh,Calb FLC,Beta cell apopt,CSC inhib,Mdm2-MdmX conf,others
COc1ccc(-c2csc3nc(C)nc(N4CCCCC4)c23)cc1OC,2,65*,12,10,0,32,32,
O=C1C(=O)N(CC2CCCO2)C(c2ccco2)/C1=C(/O)c1ccc(F)cc1 (stereo not drawn),4,15,-16,4,-6,7,.,
COc1ccccc1Nc1nc(N)nc(CSC(=S)N2CCCCC2)n1,12,-21,-3,-7,-3,1,.,
O=C(CSc1nc2cc([N+](=O)[O-])ccc2n1-c1ccccc1)NCc1ccc2c(c1)OCO2,-4,56*,8,0,4,-2,22,
O=S(=O)(c1ccc(Cl)cc1)c1snnc1-c1ccccc1,15,98*,60*,9,12,108*,80*,FLuc counter=56*
COc1ccc2cc(C(=O)N/N=C/c3cc(OC)c(OC)c(OC)c3)[nH]c2c1,26,2,-3,.,5,19,.,
Cc1ccc(C(=O)c2cnc3ccccc3c2-c2ccccc2)cc1,10,56*,33,9,-8,15,30,
CCn1c(SCC(=O)Nc2cc(C)on2)nc2c([nH]c3ccccc32)c1=O,0,65*,7,4,26,-8,26,
O=C(Nc1cccc(Cl)c1)c1nc[nH]c1C(=O)NCCN(CCNC(=O)c1[nH]cnc1C(=O)Nc1cccc(Cl)c1)CCNC(=O)c1[nH]cnc1C(=O)Nc1cccc(Cl)c1,.,75*,.,.,3,.,24,
O=C(c1cccc(Cl)c1)N1CCC(=O)N(C(COCc2ccccc2)Cc2ccccc2)CC1 (stereo not drawn),9,27,1,8,1,-3,.,
COc1cc2c(cc1OC)CN(c1ncccc1[N+](=O)[O-])CC2,-5,-35,3,-7,-6,-9,.,
Cc1ccc(Cl)cc1NC(=O)CN1CCOCC1,2,21,-6,-7,-8,4,.,
Cc1ccc(C(=O)Nc2nnc(-c3ccncc3)o2)cc1,3,19,-16,21,-4,2,.,
COc1cc(C(=O)Nc2cccc(S(=O)(=O)N3CCCC3)c2)cc(OC)c1C,4,15,13,-2,0,-3,.,
COC(=O)C[C@H](NC(=O)Cn1cnc2c(NCc3ccccc3)ncnc21)C(=O)OC,.,40,.,.,.,.,.,
COc1c(C)cc(C(=O)C2CCCN(Cc3c(C)n(C)n(-c4ccccc4)c3=O)C2)cc1C (stereo not drawn),-15,1,20,3,.,-8,.,
O=C(OCC#CCSc1nnc(-c2cccc3ccccc23)o1)c1cnc[nH]1,.,23,.,.,-1,.,.,
CCN1CCN(c2cc(C)c3cc(NC(=O)c4ccncc4)ccc3n2)CC1,0,2,13,-4,.,3,.,
CCOC(=O)[C@@H]1[C@H]2COc3cc(OC)ccc3[C@H]2N2C(=O)N(c3ccc(C(F)(F)F)cc3)C(=O)[C@]12C,.,91*,.,.,108*,102*,18,
COC(=O)c1cc2c(ccn2-c2ccc(F)cc2)n1Cc1cccc(OC)c1,-6,13,18,2,8,38,.,
CCc1ccc(-c2cc3c(=O)n(CC(=O)NCCN4CCCCC4C)nc(C)n3n2)cc1 (stereo not drawn),-1,68*,36,10,11,80*,25,
Oc1ccc(Br)cc1CNc1cccc2cccnc12,55*,60*,5,-4,100*,52,64*,FLuc counter=26
CCOC(=O)c1ccccc1NC(=O)CSc1nccn1C,2,15,-15,2,-5,-6,.,
CCOC(=O)C1=NNC(C(=O)c2ccccc2)C1c1ccc(Cl)cc1 (stereo not drawn),-2,3,.,4,-1,-13,.,
